Publication PMC4827872 (Chemical research in toxicology, 2015)
Read-outs that look alike come from different tables or passages of the source. Where a SMILES comes first, the peptide text is derived from it. The star is where a group is joined. Cbz = O=C(OCc1ccccc1)*

Assays:
[1] = biological target: T1, DIO2 (Homo sapiens, UniProt Q92813); assay: DIO2 activity in H4 glioma cells exposed to PBDEs/OH-BDEs; assay type: cell-based; conditions: for Significant DIO2 Effects in H4 Cells (%Ctrl): at the lowest dose that significantly decreased DIO2 activity; for decrease in DIO2 activity with MG132 coexposure: plus 10 µM MG132
T1 sequence (Q92813 1-273): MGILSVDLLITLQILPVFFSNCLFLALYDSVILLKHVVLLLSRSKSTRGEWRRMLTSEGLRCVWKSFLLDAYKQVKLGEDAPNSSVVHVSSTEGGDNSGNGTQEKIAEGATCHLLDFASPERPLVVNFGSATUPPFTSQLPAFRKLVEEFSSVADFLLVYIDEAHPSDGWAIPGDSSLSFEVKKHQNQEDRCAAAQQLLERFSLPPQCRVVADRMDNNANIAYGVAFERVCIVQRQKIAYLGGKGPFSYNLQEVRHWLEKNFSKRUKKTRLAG

[2] = biological target: T1, DIO2; assay: In vitro DIO2 kinetics and inhibition in microsomal preparations of H4 cells; assay type: biochemical; conditions: for concentrations at which DIO2 activity was inhibited / Vmax of DIO2 with inhibitor added: H4 microsomes; for concentrations at which DIO2 activity was inhibited: 2 nM T4
[3] = tested on: DIO2 mRNA; assay: DIO2 mRNA expression; assay type: cell-based, human; conditions: 6 h; for DIO2 mRNA expression level vs control: 3 doses
[4] = tested on: cultured cells; assay: Cell viability; assay type: cell-based; conditions: for decrease in viability: 5 µM, 24 h exposure; for significant effects on viability: any doses less than 7.5 µM, 24 h
[5] = tested on: cultured cells; assay: Cell membrane damage; assay type: cell-based; conditions: 24 h; for membrane damage vs control: doses less than 50 µM; for significant effects on membrane damage: any doses less than 7.5 µM
Procedure, shortened: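 Cells in 96-well plates, switched to serum-free A-DMEM with 30 nM selenium 24 h beforehand, then exposed 24 h to test compound added from 1,000× DMSO stocks (final DMSO 0.1%). Membrane damage was read as glucose-6-phosphate dehydrogenase activity released into the medium. Values were normalized to well DNA content and to DMSO vehicle controls.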

[6] = human serum, cited from earlier work
[7] = biological target: T1, DIO2; assay: DIO2 activity in primary human astrocyte cells exposed to test compounds; assay type: cell-based
Procedure, shortened: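 Primary human astrocytes were grown on gelatin-coated dishes, moved to serum-free A-DMEM (30 nM selenium) 24 h before use, and induced with 10 µM forskolin. Exposure was 6 h (0.1% DMSO), with 100 nM rT3 as positive control. Microsomes (100,000×g, 60 min) were incubated 75 min at 37°C with DTT/EDTA/glycerol buffer. Net T3 was measured by LC/MS/MS (fmol min−1 mg protein−1) and expressed as % vehicle control; n=8 from 2 experiments.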

[8] = Biotransformation assay in cultured cells; assay type: in vitro ADME, human; conditions: cells exposed for up to 48 h; 1 µM
[9] = substrate: NC(Cc1cc(I)c(Oc2cc(I)c(O)c(I)c2)c(I)c1)C(=O)O; assay: In vitro DIO2 kinetics and inhibition in microsomal preparations of H4 cells; assay type: biochemical, human; conditions: other: H4 microsomal fraction; T4 as substrate; no inhibitor; 37.0 °C
[10] = H4 cells, 5,000 nM, 6 h exposure
[11] = H4 glioma cells, doses of approximately 1–5 µM (abstract)
[12] = calculated assuming serum lipid 6.36 mg mL−1, ref 53
[13] = geometric mean or median, ref 53
[14] = H4 cells, 500 nM, 6 h, relative to MG132 control
[15] = Homo sapiens, read-out: DIO2 mRNA expression ratio relative to the control value of 1.0
[16] = calculated assuming serum lipid 6.36 mg mL−1, ref 36
[17] = calculated assuming serum lipid 6.36 mg mL−1, ref 5
[18] = calculated assuming serum lipid 6.36 mg mL−1, ref 43
[19] = calculated assuming serum lipid 6.36 mg mL−1, ref 52
[20] = geometric mean or median, ref 5
[21] = geometric mean or median, ref 43
[22] = geometric mean or median, ref 52

Oc1c(Br)ccc(Oc2ccc(Br)cc2Br)c1Br [3-OH-BDE-47]
lowest dose that significantly decreased DIO2 activity ([1]; H4 cells): ~1,000 nM | decrease in DIO2 activity ([1]; H4 cells, 1,000 nM, 1 h exposure): 71.1 ± 13.7% | decrease in DIO2 activity ([1]; H4 cells, 1,000 nM, 6 h exposure): 52.1 ± 8.5% | decrease in DIO2 activity ([1]; H4 cells, 1,000 nM, 12 h exposure): not significantly different from control | decrease in DIO2 activity [1, 10]: 68.2 ± 13.9% | decrease in DIO2 activity [1, 11]: 45–80% | Significant DIO2 Effects in H4 Cells (%Ctrl) [1]: 71.1% | concentrations at which DIO2 activity was inhibited [2]: > 1 µM | Ki ([2]; read-out: Ki for DIO2, calculated from IC50, measured T4 concentration and Km): 1.6 µM | DIO2 mRNA expression level vs control ([3]; H4 cells): not significantly different from control | decrease in viability [4]: 31.7 ± 7.8% | membrane damage vs control [5]: not significantly different from control | Average Serum Concentration [6, 12]: 0.020 nM | Average Serum Concentration [6, 13]: 1.6 ng/g lipid

Oc1cc(Oc2cc(Br)c(Br)cc2Br)c(Br)cc1Br [5’-OH-BDE-99]
inhibition at 1 µM ([1]; 6 h, read-out: decrease in DIO2 activity, H4 cells, 1,000 nM, 6 h exposure): 57.4 ± 1.2% | inhibition at 5 µM ([1]; 6 h, read-out: decrease in DIO2 activity, H4 cells, 5,000 nM, 6 h exposure): 63.6 ± 2% | inhibition at 1 µM ([1]; 12 h, read-out: decrease in DIO2 activity, H4 cells, 1,000 nM, 12 h exposure): 55.7 ± 5.4% | lowest dose that significantly decreased DIO2 activity ([1]; H4 cells): ~1,000 nM | decrease in DIO2 activity with MG132 coexposure [1, 14]: 37.0 ± 2.6% | decrease in DIO2 activity [1, 11]: 45–80% | Significant DIO2 Effects in H4 Cells (%Ctrl) [1]: 57.4% | IC50 [2]: 16.6 ± 1.1 µM | Ki [2]: 7.11 µM | concentrations at which DIO2 activity was inhibited [2]: > 1 µM | Vmax of DIO2 with inhibitor added ([2]; 15 µM 5’-OH-BDE-99 added): 47.2 ± 8.0 fmol min^−1 mg protein^−1 | mrna remaining at 5 µM [3, 15]: 64 ± 12% | significant effects on viability [4]: not detected | significant effects on membrane damage [5]: not detected | Average Serum Concentration [6, 13]: 22 ng/g lipid

Oc1cc(Br)cc(Br)c1Oc1ccc(Br)cc1Br [6-OH-BDE-47]
lowest dose that significantly decreased DIO2 activity ([1]; H4 cells): 5,000 nM | decrease in DIO2 activity [1, 10]: 57.1 ± 11.4% | decrease in DIO2 activity [1, 11]: 45–80% | Significant DIO2 Effects in H4 Cells (%Ctrl) [1]: 57.1% | DIO2 mRNA expression ratio relative to the control value of 1.0 ([3]; H4 cells, 5,000 nM, normalized to RPL13A): 0.59 ± 0.08 | decrease in viability [4]: 32.0 ± 8.2% | membrane damage vs control [5]: not significantly different from control | Average Serum Concentration [6, 16]: 0.0022 nM | Maximum Serum Concentration [6, 16]: 0.137 nM | Average Serum Concentration [6, 12]: 0.13 nM | Average Serum Concentration ([6]; geometric mean or median, ref 36): 0.17 ng/g lipid | Average Serum Concentration [6, 13]: 9.9 ng/g lipid | Average Serum Concentration ([6]; geometric mean or median, ref 54): 0.0131 nM | Maximum Serum Concentration ([6]; ref 36): 10.8 ng/g lipid | Maximum Serum Concentration ([6]; ref 54): 0.336 nM

Brc1ccc(Oc2ccc(Br)cc2Br)c(Br)c1 [BDE-47]
effect on DIO2 activity ([1]; H4 cells, any of the exposure concentrations, 6 h exposure): did not significantly alter | Significant DIO2 Effects in H4 Cells (%Ctrl) [1]: None | DIO2 mRNA expression level vs control ([3]; H4 cells): not significantly different from control | significant effects on viability [4]: not detected | significant effects on membrane damage [5]: not detected | Average Serum Concentration [6, 17]: 0.305 nM | Maximum Serum Concentration [6, 17]: 4.58 nM | Average Serum Concentration [6, 18]: 1.01 nM | Maximum Serum Concentration [6, 18]: 1.94 nM | Average Serum Concentration [6, 19]: 1.02 nM | Maximum Serum Concentration [6, 19]: 60.7 nM | Average Serum Concentration [6, 20]: 23.3 ng/g lipid | Average Serum Concentration [6, 21]: 77 ng/g lipid | Average Serum Concentration [6, 22]: 77.8 ng/g lipid | Maximum Serum Concentration ([6]; ref 5): 350 ng/g lipid | Maximum Serum Concentration ([6]; ref 43): 148 ng/g lipid | Maximum Serum Concentration ([6]; ref 52): 4,640 ng/g lipid

Brc1ccc(Oc2cc(Br)c(Br)cc2Br)c(Br)c1 [BDE-99]
inhibition at 0.5 µM ([1]; 6 h, read-out: decrease in DIO2 activity, H4 cells, 500 nM, 6 h exposure): 82.9 ± 6.7% | inhibition at 2.5 µM ([1]; 6 h, read-out: decrease in DIO2 activity, H4 cells, 2,500 nM, 6 h exposure): 80.8 ± 4.7% | inhibition at 0.5 µM ([1]; 12 h, read-out: decrease in DIO2 activity, H4 cells, 500 nM, 12 h exposure): 64.6 ± 2.8% | decrease in DIO2 activity with MG132 coexposure [1, 14]: 45.5 ± 3.8% | decrease in DIO2 activity ([1]; H4 cells, doses of 500 nM or greater (abstract)): up to 80% | Significant DIO2 Effects in H4 Cells (%Ctrl) [1]: 82.9% | decrease in DIO2 activity ([1]; both cell types (primary astrocytes and H4 glioma), exposure for a few hours): approximately 50% | inhibition at 0.5 µM ([7]; 6 h, read-out: decrease in DIO2 activity): 51.8 ± 8.6% | decrease in DIO2 activity ([7]; primary astrocyte cells, doses of 500 nM or greater (abstract)): 50% | Ki [2]: 33.3 µM | concentrations at which DIO2 activity was inhibited [2]: > 1 µM | Vmax of DIO2 with inhibitor added ([2]; 20 µM BDE-99 added): 50.6 ± 5.6 fmol min^−1 mg protein^−1 | inhibition at 90 µM ([2]; read-out: maximum inhibition of DIO2): 45% | mrna remaining at 0.5 µM [3, 15]: 63 ± 6% | mrna remaining at 2.5 µM [3, 15]: 59 ± 10% | significant effects on viability [4]: not detected | significant effects on membrane damage [5]: not detected | metabolites formed in cells or cell culture media [8]: Neither OH-BDEs nor debrominated PBDE metabolites were detected | Average Serum Concentration [6, 20]: 6.39 ng/g lipid | Average Serum Concentration [6, 21]: 3.0 ng/g lipid | Average Serum Concentration [6, 22]: 26.1 ng/g lipid | Maximum Serum Concentration ([6]; ref 5): 225 ng/g lipid | Maximum Serum Concentration ([6]; ref 43): 33 ng/g lipid | Maximum Serum Concentration ([6]; ref 52): 1,200 ng/g lipid

CC(C)C[C@@H](C=O)NC(=O)[C@H](CC(C)C)NC(=O)[C@H](CC(C)C)NC(=O)OCc1ccccc1 [MG132, reference compound] (Cbz-Leu-Leu-Leu-aldehyde)
increase in basal DIO2 activity ([1]; H4 cells, 10 µM): 73.5 ± 17.9%

N[C@@H](Cc1ccc(Oc2cc(I)c(O)c(I)c2)c(I)c1)C(=O)O [rT3, 3,3’,5’ Triiodothyronine, reference compound]
decrease in DIO2 activity ([1]; H4 cells, 100 nM, 6 h, no inhibitor coexposure (Figure 8)): 55.9% ± 3.6 | decrease in DIO2 activity with MG132 coexposure ([1]; H4 cells, 100 nM, 6 h): 25.8 ± 2.3% | decrease in DIO2 activity ([7]; primary human astrocytes, 100 nM, 6 h, positive control): 49.4 ± 4.1%

B1: DIO2 (Homo sapiens) (protein)
chain: MGILSVDLLITLQILPVFFSNCLFLALYDSVILLKHVVLLLSRSKSTRGEWRRMLTSEGLRCVWKSFLLDAYKQVKLGEDAPNSSVVHVSSTEGGDNSGNGTQEKIAEGATCHLLDFASPERPLVVNFGSATUPPFTSQLPAFRKLVEEFSSVADFLLVYIDEAHPSDGWAIPGDSSLSFEVKKHQNQEDRCAAAQQLLERFSLPPQCRVVADRMDNNANIAYGVAFERVCIVQRQKIAYLGGKGPFSYNLQEVRHWLEKNFSKRUKKTRLAG
Km [9]: 3.49 ± 0.94 nM | Vmax [9]: 47.5 ± 2.9 fmol min^−1 mg protein^−1
